Results gathered from unrelated publications.
Compare with care: the assays were run in different laboratories.

Compound	assay	test system	conditions	measurement	result
CC1=NN(CNc2ccccn2)C(=O)C1=NNn1c(-c2ccccc2)nc2ccccc2c1=O				logP	3.87
CC(C)Oc1cccc(-c2cnc(N3CCC(C(N)=O)CC3)s2)c1		male Swiss mouse, plasma	oral, 30 mg/kg, 2 h, single dose	concentration	206 ng/mL
CC[C@H](C)[C@@H]1NC(=O)[C@@](C)(NC(=O)[C@H](CCCNC(=N)N)NC(=O)[C@H](CC(C)C)NC(=O)[C@@H](NC(=O)[C@H](CCC(N)=O)NC(=O)[C@H](CC(C)C)NC(C)=O)[C@@H](C)O)CCCC=CCCC[C@@](C)(C(=O)N[C@@H](CC(C)C)C(=O)N[C@@H](Cc2ccc3ccccc3c2)C(N)=O)NC(=O)[C@H](CCCNC(=N)N)NC(=O)[C@H](CCC(N)=O)NC1=O		male BALB/c mouse, plasma	intramuscular, 5 mg/kg	half-life	10.6 h
Oc1cccc(/C=C/c2ccccc2)c1	HPLC			chromatographic logP	> 3.14
CC(C)(O)c1ccccc1-c1ccc2[nH]c(/C=C/c3ccc(C(F)(F)F)cc3)nc2c1		male human, plasma	oral, 2 mg, single dose, fasted, healthy volunteers	MRT	77.2 h
CC(C)(C)c1ccc(O)c(CN(Cc2cc(C(C)(C)C)ccc2O)C2CCC(NC(N)=O)CC2)c1 (stereo not shown)		male C57BL/6 mouse, plasma	intraperitoneal, 10 mg/kg, single dose	half-life	2.49 h
COc1cc(/C=C/c2ccccc2)cc(OC)c1	HPLC			chromatographic logP	> 3.14
CC1=NN(CNc2ccccc2)C(=O)C1=NNn1c(-c2ccccc2)nc2ccccc2c1=O				logP	4.49
c1ccc(-c2nc(N3CCC(c4ccccn4)C3)c3ccccc3n2)nc1 (stereo not shown)		female BALB/c mouse, plasma	oral, 50 mg/kg, 1 h	concentration	2940 ng/mL
O=S(=O)(c1ccc(-c2ccc3nccc(Nc4ccncn4)c3c2)cc1)N1CCOCC1		female BALB/c mouse, plasma	intraperitoneal, 10 mg/kg, 4.8 min	concentration	2340 ng/mL
O=c1nc(N2CCN(CC3CCCCC3)CC2)sc2c([N+](=O)[O-])cc(C(F)(F)F)cc12		CD-1 mouse, plasma	oral, 100 mg/kg, 8 h	concentration	336 ng/mL
c1cnc2ccc(Nc3nc(NC4CC4)c4nc[nH]c4n3)cc2c1		human, plasma	oral, 800 mg/m², patients	MRT(0-t)	9.6 h
O=C1NN=C(N=Cc2ccc(O)c(O)c2)C1=NNn1c(-c2ccccc2)nc2ccccc2c1=O				logP	3.38
Nc1ccc(-c2ccc3ncc(-c4noc(C(F)(F)F)n4)cc3c2)cc1	metabolic stability	beagle dog, liver microsomes	1 µM	scaled CLint	115 mL/min/kg
CCc1ccc(Cc2cc([C@@H]3O[C@H](CO)[C@@H](O)[C@H](O)[C@H]3O)cc3c2CCC3)cc1		male C57BL/6 mouse, plasma	oral, 0.3 mg/kg	half-life	3.1 h
CC(C)CN(C[C@@H](O)[C@H](Cc1ccccc1)NC(=O)O[C@H]1CO[C@H]2OCC[C@H]21)S(=O)(=O)c1ccc(N)cc1		BALB/c mouse, plasma	intravenous, 25 mg/kg, 12 h	concentration	31.4 ng/mL
CS(=O)(=O)CCC#N		human, plasma	oral, 1000 mg, single dose, fasted	MRT	32.5 h
O=C(O)C1CCN(c2ncc(-c3ccc4c(c3)OCCCO4)s2)CC1		male Swiss mouse, plasma	oral, 30 mg/kg, 1 h, single dose	concentration	7580 ng/mL
Cn1cnc2c(F)c(Nc3ccc(Br)cc3Cl)c(C(=O)NOCCO)cc21		nude mouse, liver	oral, 10 mg/kg, single dose, tumour-bearing	half-life	2.7 h
CC(C)(Nc1nc(-c2ccccn2)nc2ccccc12)c1ccccn1		female BALB/c mouse, plasma	oral, 50 mg/kg, 8 h	concentration	5860 ng/mL
Oc1cccc(CCc2ccccc2)c1	HPLC			chromatographic logP	> 3.14
N#CN1C[C@H](n2nc(-c3ccc(Oc4ccc(Cl)cn4)cc3)c(C(N)=O)c2N)CCC12CC2		human, plasma	oral, 600 mg, fed	MRT	33 h
